For assay [1], the target named is T1, Bile acid receptor (Homo sapiens) (UniProt Q96RI1).
T1 sequence (whole entry): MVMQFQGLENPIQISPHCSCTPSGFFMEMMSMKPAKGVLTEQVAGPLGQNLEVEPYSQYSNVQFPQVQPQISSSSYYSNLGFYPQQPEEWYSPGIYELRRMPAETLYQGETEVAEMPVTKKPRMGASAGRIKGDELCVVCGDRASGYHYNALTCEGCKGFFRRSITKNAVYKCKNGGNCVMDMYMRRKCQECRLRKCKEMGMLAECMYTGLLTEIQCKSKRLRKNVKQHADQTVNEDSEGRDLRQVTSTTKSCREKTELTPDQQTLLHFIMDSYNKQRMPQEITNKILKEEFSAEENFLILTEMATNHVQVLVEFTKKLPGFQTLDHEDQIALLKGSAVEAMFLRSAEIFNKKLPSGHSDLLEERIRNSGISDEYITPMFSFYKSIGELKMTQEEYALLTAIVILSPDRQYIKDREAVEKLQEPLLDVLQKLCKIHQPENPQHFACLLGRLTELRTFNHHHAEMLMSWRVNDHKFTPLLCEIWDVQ
In words: (§1) Agonist activity at human recombinant FXR by transactivation of TK-MH100x4-LUC reporter gene in HEK293 cells. The format is functional, cell-based. Background: Reporter assays use an easily measured gene product as a stand-in for the process of interest.

Assay [2] addresses T2, Peroxisome proliferator-activated receptor alpha (Homo sapiens, UniProt Q07869).
T2 sequence (Q07869 whole entry): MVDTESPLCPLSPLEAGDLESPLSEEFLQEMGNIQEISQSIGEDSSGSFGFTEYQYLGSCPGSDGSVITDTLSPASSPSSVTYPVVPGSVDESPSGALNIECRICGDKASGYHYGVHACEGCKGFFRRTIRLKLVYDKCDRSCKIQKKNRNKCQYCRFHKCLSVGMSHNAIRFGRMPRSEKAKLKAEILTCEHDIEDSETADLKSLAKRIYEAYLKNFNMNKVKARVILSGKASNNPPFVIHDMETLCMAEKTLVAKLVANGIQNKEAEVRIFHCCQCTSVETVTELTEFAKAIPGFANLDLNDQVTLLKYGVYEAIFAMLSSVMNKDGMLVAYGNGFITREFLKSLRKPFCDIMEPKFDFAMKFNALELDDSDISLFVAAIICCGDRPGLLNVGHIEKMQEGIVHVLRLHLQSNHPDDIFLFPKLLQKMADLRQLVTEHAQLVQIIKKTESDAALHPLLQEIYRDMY
Put plainly: Agonist activity at human recombinant PPARalpha by transactivation of TK-MH100x4-LUC reporter gene in HEK293 cells. Type of assay: functional, cell-based. In outline: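 GAL4 fusion of the human PPARα receptor (CMX-GAL4N-hPPARα) with the TK-MH100x4-LUC reporter, plus CMX β-galactosidase for normalization. HEK293 cells were grown in DMEM with 5% FBS at 37 °C and 5% CO2 and transfected by calcium phosphate coprecipitation. Compounds were added 8 h after transfection. Luciferase was read by luminometer, normalized to β-galactosidase, and averaged over three repeat experiments.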

Assay [3] has as its target T1, Bile acid receptor (Homo sapiens). In words: Activity at human recombinant FXR by transactivation of TK-MH100x4-LUC reporter gene in HEK293 cells at 10 uM. The format is cell-based.
For assay [4], the target named is T3, Peroxisome proliferator-activated receptor alpha (Homo sapiens) (UniProt Q07869).
T3 sequence (whole entry): T2 sequence (Q07869 whole entry)
In words: Activity at human recombinant PPARalpha by transactivation of TK-MH100x4-LUC reporter gene in HEK293 cells at 10 uM. Type of assay: cell-based.

Assay [5] addresses T4, Vitamin D3 receptor (Homo sapiens) (UniProt P11473).
T4 sequence (whole entry): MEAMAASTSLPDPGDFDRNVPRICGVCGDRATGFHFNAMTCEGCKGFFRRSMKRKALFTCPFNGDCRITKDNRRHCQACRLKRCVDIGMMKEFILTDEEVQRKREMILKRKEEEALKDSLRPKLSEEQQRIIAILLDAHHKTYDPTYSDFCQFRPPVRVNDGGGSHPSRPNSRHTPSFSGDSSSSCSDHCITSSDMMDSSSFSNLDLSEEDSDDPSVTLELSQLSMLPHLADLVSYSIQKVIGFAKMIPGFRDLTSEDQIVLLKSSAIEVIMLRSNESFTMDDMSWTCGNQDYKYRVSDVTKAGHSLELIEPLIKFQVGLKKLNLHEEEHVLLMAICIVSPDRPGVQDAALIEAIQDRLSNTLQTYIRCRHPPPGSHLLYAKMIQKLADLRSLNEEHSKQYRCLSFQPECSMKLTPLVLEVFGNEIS
In words: Activity at human recombinant VDR by transactivation of TK-MH100x4-LUC reporter gene in HEK293 cells at 10 uM. The format is cell-based.

Assay [6] has as its target T5, Peroxisome proliferator-activated receptor gamma (Homo sapiens) (UniProt P37231).
T5 sequence (whole entry): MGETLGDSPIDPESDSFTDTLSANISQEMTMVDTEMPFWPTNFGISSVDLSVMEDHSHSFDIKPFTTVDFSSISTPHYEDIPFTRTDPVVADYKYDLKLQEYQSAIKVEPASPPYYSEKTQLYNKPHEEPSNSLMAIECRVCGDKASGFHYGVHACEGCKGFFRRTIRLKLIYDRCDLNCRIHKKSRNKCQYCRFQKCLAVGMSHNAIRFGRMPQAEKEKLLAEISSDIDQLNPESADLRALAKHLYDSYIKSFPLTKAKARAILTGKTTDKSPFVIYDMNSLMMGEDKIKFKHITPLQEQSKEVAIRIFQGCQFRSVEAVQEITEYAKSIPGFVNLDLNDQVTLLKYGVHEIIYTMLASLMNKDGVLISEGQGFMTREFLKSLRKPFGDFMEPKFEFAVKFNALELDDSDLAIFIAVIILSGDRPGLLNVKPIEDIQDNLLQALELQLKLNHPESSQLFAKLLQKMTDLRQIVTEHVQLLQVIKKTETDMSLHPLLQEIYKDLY
Put plainly: Activity at human recombinant PPARgamma by transactivation of TK-MH100x4-LUC reporter gene in HEK293 cells at 10 uM. Type of assay: cell-based.

In assay [7] the target is T6, Peroxisome proliferator-activated receptor delta (Homo sapiens) (UniProt Q03181).
T6 sequence (whole entry): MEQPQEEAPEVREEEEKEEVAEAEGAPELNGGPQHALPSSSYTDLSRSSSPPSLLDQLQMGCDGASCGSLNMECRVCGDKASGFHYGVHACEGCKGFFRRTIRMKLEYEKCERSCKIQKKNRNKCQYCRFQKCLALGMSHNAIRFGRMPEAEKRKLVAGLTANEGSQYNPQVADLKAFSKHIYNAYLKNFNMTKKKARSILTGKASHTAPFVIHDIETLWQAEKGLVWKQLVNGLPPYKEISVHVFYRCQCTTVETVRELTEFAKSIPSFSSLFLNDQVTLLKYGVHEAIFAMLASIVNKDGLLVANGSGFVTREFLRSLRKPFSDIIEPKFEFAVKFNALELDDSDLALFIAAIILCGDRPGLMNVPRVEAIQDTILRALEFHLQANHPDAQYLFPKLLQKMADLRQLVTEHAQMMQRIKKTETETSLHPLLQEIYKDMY
Put plainly: Activity at human recombinant PPARdelta by transactivation of TK-MH100x4-LUC reporter gene in HEK293 cells at 10 uM. The format is cell-based.

For assay [8], the target named is T7, Oxysterols receptor LXR-alpha (Homo sapiens) (UniProt Q13133).
T7 sequence (whole entry): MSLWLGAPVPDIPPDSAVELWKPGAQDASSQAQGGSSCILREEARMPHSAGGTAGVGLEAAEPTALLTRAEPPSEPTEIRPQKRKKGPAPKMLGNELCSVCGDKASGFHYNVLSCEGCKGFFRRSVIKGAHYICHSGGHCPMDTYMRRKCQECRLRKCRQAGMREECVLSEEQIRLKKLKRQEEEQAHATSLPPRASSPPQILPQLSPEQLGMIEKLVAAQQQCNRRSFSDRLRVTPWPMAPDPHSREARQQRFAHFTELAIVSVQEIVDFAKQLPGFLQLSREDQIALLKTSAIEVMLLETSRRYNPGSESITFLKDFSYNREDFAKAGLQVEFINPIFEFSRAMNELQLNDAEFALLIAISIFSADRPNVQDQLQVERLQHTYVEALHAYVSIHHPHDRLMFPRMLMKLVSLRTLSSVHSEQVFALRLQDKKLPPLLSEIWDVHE
Put plainly: Activity at human recombinant LXRalpha by transactivation of TK-MH100x4-LUC reporter gene in HEK293 cells at 10 uM. The format is cell-based.

For assay [9], the target named is T8, Retinoic acid receptor alpha (Homo sapiens) (UniProt P10276).
T8 sequence (whole entry): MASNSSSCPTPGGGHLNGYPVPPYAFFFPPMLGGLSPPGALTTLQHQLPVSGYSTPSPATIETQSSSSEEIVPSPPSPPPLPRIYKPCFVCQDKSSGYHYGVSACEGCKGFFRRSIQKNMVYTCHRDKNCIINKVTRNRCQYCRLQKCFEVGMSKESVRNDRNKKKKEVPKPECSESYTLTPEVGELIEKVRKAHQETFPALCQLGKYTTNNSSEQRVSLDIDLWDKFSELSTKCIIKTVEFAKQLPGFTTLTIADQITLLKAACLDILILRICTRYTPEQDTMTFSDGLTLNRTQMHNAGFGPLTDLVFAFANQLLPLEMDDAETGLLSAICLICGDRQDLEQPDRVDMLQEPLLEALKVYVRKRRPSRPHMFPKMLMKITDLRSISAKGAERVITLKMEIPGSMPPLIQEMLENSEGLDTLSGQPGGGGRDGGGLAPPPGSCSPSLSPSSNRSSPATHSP
Put plainly: Activity at human recombinant RARalpha by transactivation of TK-MH100x4-LUC reporter gene in HEK293 cells at 10 uM. Type of assay: cell-based.

The target of assay [10] is T9, Retinoic acid receptor RXR-alpha (Homo sapiens) (UniProt P19793).
T9 sequence (whole entry): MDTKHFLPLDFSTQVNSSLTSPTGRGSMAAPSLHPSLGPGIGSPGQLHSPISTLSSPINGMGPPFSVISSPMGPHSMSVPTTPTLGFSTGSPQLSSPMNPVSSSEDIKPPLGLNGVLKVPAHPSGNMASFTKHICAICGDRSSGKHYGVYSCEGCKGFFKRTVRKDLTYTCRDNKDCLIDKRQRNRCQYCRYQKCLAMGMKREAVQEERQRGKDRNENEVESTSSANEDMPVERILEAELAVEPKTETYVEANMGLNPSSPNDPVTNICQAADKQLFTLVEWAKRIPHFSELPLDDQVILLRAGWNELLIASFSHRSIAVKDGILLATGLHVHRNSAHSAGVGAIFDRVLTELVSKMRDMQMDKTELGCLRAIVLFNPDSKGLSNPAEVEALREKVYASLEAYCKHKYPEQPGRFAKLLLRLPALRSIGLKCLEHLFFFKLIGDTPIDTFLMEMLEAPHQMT
In words: Activity at human recombinant RXRalpha by transactivation of TK-MH100x4-LUC reporter gene in HEK293 cells at 10 uM. The format is cell-based.

The target in another assay is T10, Bile acid receptor (Homo sapiens, UniProt Q96RI1).
T10 sequence (Q96RI1 whole entry): T1 sequence (whole entry)
The description is as §1. Type of assay: functional, cell-based.

Each structure is given as a SMILES string. Calls of active or inactive are those of the source. The rule behind the calls is not given here.

Data on four compounds can be found in ChEMBL document CHEMBL1148498, “Diphenylmethane skeleton as a multi-template for nuclear receptor ligands: preparation of FXR and PPAR ligands” (Bioorg Med Chem Lett, 2006).

As to `CCC(CC)(c1ccc(NCC(O)CO)c(C)c1)c1ccc(OCc2c(-c3c(Cl)cccc3Cl)noc2C(C)C)c(C)c1` (stereo not given), in assay [1], the outcome was Active.
Take `CC(C)(Oc1ccc(C(=O)c2ccc(Cl)cc2)cc1)C(=O)O` [FENOFIBRIC ACID]: in assay [2], the EC50 came out at 9.2 µM.
`CCC(Oc1ccc(C2(c3ccc(OC(CC)C(=O)O)c(C)c3)CCCCC2)cc1C)C(=O)O` (stereo not given): in assay [2], the EC50 stood at 3.5 µM. In addition, the result in [3], in assay [5], in assay [6], in assay [7], in [8] and in assay [9] was inactive. Moreover, in assay [10], the result was inactive. Also, in assay [4], the outcome was Active.
For `CCC(CC)(c1ccc(OCC(=O)O)c(C)c1)c1ccc(OCc2c(-c3c(Cl)cccc3Cl)noc2C(C)C)c(C)c1`, on Bile acid receptor, the EC50 came out at 3.4 µM. In addition, the outcome in assay [3] was Active. Besides, the outcome in [4], in [5], in [6], in assay [7], in [8] and in assay [9] was inactive. For the same compound, in assay [10], the result was inactive.

Usually EC50 stands for the midpoint of the concentration-response curve.
